ChEMBL document CHEMBL2385077, “Synthesis, local anaesthetic and antiarrhythmic activities of N-alkyl derivatives of proline anilides” (Eur J Med Chem, 2013)
Activity calls are given as the source filed them.

What was measured:
[1] = test system: Mus musculus; assay: Antiarrhythmic index, ratio of LD50 for Swiss albino mouse to ED50 for calcium chloride-induced Swiss albino mouse; type: functional, Heart
In short: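 ED50 taken as mean effective dose preventing arrhythmia-associated death, reported only when below ½ LD50. LD50 from acute i.v. toxicity in mice. Index computed as LD50/ED50.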

[2] = Toxicity in iv dosed Swiss albino mouse after 72 hrs; type: organism-based; conditions: in vivo
In short: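 Albino Swiss mice of both sexes, 18-22 g, received aqueous solutions via tail vein at increasing doses. Mortality and behavioural changes followed for 72 h. LD50 reported in mg/kg with range in parentheses.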

[3] = test system: Mus musculus; assay: Antiarrhythmic activity in iv dosed Swiss albino mouse assessed as inhibition of calcium chloride-induced cardiac arrhythmia after 15 mins; type: functional; conditions: Heart, 0.25 h
In short: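 Swiss albino mice received compound i.v. at doses up to ½ LD50 (acute i.v. toxicity measured beforehand). Fifteen minutes later arrhythmia was provoked by i.v. calcium chloride (3%, 280 mg/kg). ED50 was taken as the mean effective dose preventing arrhythmia-associated mortality, and was determined only when below ½ LD50.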

[4] = test system: Oryctolagus cuniculus; assay: Surface anesthetic effect in New Zealand white rabbit assessed as time duration; type: functional
In short: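 Rabbit corneal reflex test: 1% aqueous solution (0.25 ml) instilled into the conjunctival sac over 30 sec. Cornea touched with a pointer (up to 100 per series) at 8, 10, 12 and 15 min, then every 5 min. Six animals per compound; mean ± SEM.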

[5] = test system: Rattus norvegicus; assay: Anesthetic effect in Wistar rat assessed as duration of blockage of muscle contraction by infiltration local anaesthetic activity assay; type: functional, Muscle tissue
In short: (§1)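 Shaved lumbar back skin of Wistar rats; electrical stimulation threshold for surface muscle contraction found first (rectangular pulses, 0.36 to 14.0 V, 0.3 ms, 50 Hz). 0.5% compound in saline given as 0.2 ml intradermal plus 0.2 ml subcutaneous. Threshold re-measured at 3 and 5 min, then every 5 min until back to baseline. Depth is % threshold change from initial; >2-fold rise = 100% anaesthesia. Six rats per compound.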

[6] = test system: Rattus norvegicus; assay: Anesthetic effect in Wistar rat assessed as time taken for blockage of muscle contraction by infiltration local anaesthetic activity assay; type: functional, Muscle tissue; in short: as §1
[7] = test system: Rattus norvegicus; assay: Anesthetic effect in Wistar rat assessed as duration of complete blockage of muscle contraction by infiltration local anaesthetic activity assay; type: functional, Muscle tissue; in short: as §1
[8] = test system: Rattus norvegicus; assay: Anesthetic effect in Wistar rat assessed as increase in threshold value by infiltration local anaesthetic activity assay relative to control; type: functional; in short: as §1
[9] = test system: Rattus norvegicus; assay: Anesthetic effect in Wistar rat assessed as increase in depth of anesthesia after 35 mins by infiltration local anaesthetic activity assay relative to control; type: functional, organism-based; in short: as §1

Row | SMILES | Ratio LD50/ED50 [1] | LD50 at 72 h [2] | ED50 [3] | Time [4] | Time [5] | Time [6] | Time [7] | Activity [8] | Activity [9]
1 | Cc1cc(C)c(NC(=O)C2CCCN2C2CCCCC2)c(C)c1.Cl (stereo not drawn) [CYCLOMECAINE] | 5.2 | 15 mg/kg | 2.9 mg/kg | 124.5 min |  |  |  |  | 
2 | CCCCN1CCCC1C(=O)Nc1ccccc1CC.Cl (mixture of isomers) | 4.2 | 30 mg/kg | 7.1 mg/kg | 12.7 min |  |  |  |  | 
3 | CCCCN1CCCC1C(=O)Nc1ccccc1I.Cl (mixture of isomers) | 5.6 | 41 mg/kg | 7.3 mg/kg | 20.3 min |  |  |  |  | 
4 | Cl.O=C(Nc1ccccc1Cl)C1CCCN1C1CCCCC1 (mixture of isomers) | 6.9 | 95 mg/kg | 13.7 mg/kg | 41.3 min |  |  |  |  | 
5 | CCN1CCCC1C(=O)Nc1ccccc1C.Cl (mixture of isomers) |  | 36.8 mg/kg | > 18.4 mg/kg |  |  |  |  |  | 
6 | Cc1ccc(NC(=O)C2CCCN2C2CCCCC2)c(C)c1.Cl (mixture of isomers) | 7.3 | 65 mg/kg | 8.9 mg/kg | 73.2 min | 126.3 min | 1 min |  |  | 
7 | CCN(CC)CC(=O)Nc1c(C)cccc1C [LIDOCAINE] |  |  | 7.7 mg/kg | 37.8 min |  |  |  |  | 
8 | CCCCN1CCCC1C(=O)Nc1ccc(Br)cc1Br.Cl (mixture of isomers) | 3.5 | 239 mg/kg | 69 mg/kg |  |  |  |  |  | 
9 | CCCCN1CCCC1C(=O)Nc1c(C)cccc1C.Cl (mixture of isomers) |  | 9.2 mg/kg | > 4.6 mg/kg | 57.5 min |  | 1 min | 20 min | 90% | 
10 | Cc1ccccc1NC(=O)C1CCCN1C1CCCCC1.Cl (mixture of isomers) |  | 12.9 mg/kg | > 6.5 mg/kg | 46.5 min |  |  |  |  | 
11 | CCCCCCN1CCCC1C(=O)Nc1ccccc1C.Cl (mixture of isomers) | 6.3 | 35.5 mg/kg | 5.6 mg/kg | 75.7 min | 115 min | 1 min |  |  | 
12 | CCCCN1CCCC1C(=O)Nc1ccc(Cl)cc1Cl.Cl (mixture of isomers) |  | 32.5 mg/kg | > 16.3 mg/kg |  |  |  |  |  | 
13 | CCCCN1CCCC1C(=O)Nc1ccccc1C(F)(F)F.Cl (mixture of isomers) | 6.1 | 35.5 mg/kg | 5.8 mg/kg | 20.4 min |  |  |  |  | 
14 | CCCCN1CCCC1C(=O)Nc1ccccc1C.Cl (mixture of isomers) | 3 | 16.3 mg/kg | 5.4 mg/kg | 49.4 min |  | 1 min | 12.5 min |  | 
15 | CCCCCN1CCCC1C(=O)Nc1ccccc1C.Cl (mixture of isomers) | 5.9 | 32.5 mg/kg | 5.5 mg/kg | 59.8 min |  |  |  |  | 
16 | CCCN1CCCC[C@H]1C(=O)Nc1c(C)cccc1C [ROPIVACAINE] | 3.8 | 14.1 mg/kg | 3.7 mg/kg | 58.4 min | 80 min | 1 min | 58.8 min |  | 
17 | CCCCN1CCCC1C(=O)Nc1ccccc1C (racemic) |  |  |  |  |  |  |  |  | inactive
18 | CCCCN1CCCCC1C(=O)Nc1c(C)cccc1C (stereo not drawn) [BUPIVACAINE] | 2.5 | 8.9 mg/kg | 3.5 mg/kg | 94 min | 155 min | 1 min | 102.5 min |  | 
19 | Cc1ccccc1NC(=O)[C@@H]1CCCN1Cc1ccccc1.Cl | 3.3 | 35.5 mg/kg | 10.9 mg/kg |  |  |  |  |  | 
20 | Cc1ccccc1NC(=O)[C@@H]1CCCN1C.Cl |  | 32.5 mg/kg | > 16.3 mg/kg |  |  |  |  |  | 
21 | CCCCN1CCCC1C(=O)Nc1ccc(C)cc1C.Cl (mixture of isomers) |  | 60 mg/kg | > 30 mg/kg | 59 min |  |  |  |  | 
